The assay addresses T1, Alpha-1D adrenergic receptor (Homo sapiens, UniProt P25100).
T1 sequence (P25100 whole entry): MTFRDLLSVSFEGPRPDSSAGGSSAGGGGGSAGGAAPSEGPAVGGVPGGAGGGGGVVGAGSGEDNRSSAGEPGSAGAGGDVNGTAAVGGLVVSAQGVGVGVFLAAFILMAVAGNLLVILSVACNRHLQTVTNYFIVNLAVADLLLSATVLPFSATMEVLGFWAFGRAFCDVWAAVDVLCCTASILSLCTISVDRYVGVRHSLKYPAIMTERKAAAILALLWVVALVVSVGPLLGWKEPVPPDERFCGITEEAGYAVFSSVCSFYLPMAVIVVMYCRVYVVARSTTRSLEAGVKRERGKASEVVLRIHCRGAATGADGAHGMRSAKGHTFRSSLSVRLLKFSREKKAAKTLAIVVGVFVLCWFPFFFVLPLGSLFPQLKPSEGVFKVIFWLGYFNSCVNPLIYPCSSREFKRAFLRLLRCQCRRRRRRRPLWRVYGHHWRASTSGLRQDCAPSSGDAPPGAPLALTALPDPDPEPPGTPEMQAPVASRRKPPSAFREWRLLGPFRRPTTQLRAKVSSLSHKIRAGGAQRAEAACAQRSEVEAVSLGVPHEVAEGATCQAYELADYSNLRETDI
Kind of assay: Binding affinity determined by displacement of [3H]prazosin from alpha-1D adrenergic receptor. In a few lines:
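Radioligand displacement binding with [3H]prazosin at the alpha-1d adrenoceptor. Incubation ran 30 min, with 4 h used for one earlier reference compound. Results were expressed as pKi.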
Background: Loss of bound radioactivity is the signal in a displacement assay; it reports binding, not function.

We go through one compound from BindingDB's records for doi:10.1021/jm980077m (New York University Medical Center, 1998).

Each structure is given as a SMILES string. Where “and” joins values, the source holds several entries; their conditions need not be identical. Equal entries are not always repeated.

In the case of `CC1=NC(C)=C(C(=O)NCCCN2CCC(c3ccccc3)(c3ccccc3)CC2)C(c2ccc([N+](=O)[O-])cc2)C1C(N)=O` (stereo unspecified) [2,6-Dimethyl-4-(4-nitro-phenyl)-1,4-dihydro-pyridine-3,5-dicarboxylic acid 3-amide 5-{[3-(4,4-diphenyl-piperidin-1-yl)-propyl]-amide}], the Ki is 224 nM and 223 nM.

What is called Ki is a measure of affinity in units of concentration, obtained from inhibition or displacement.
